ChEMBL document CHEMBL4138242, “Synthesis and antibacterial evaluation of novel cationic chalcone derivatives possessing broad spectrum antibacterial activity” (Eur J Med Chem, 2018)
Active and inactive are the calls of the source. The rule behind the calls is not given here.

Legend:
Staphylococcus aureus [1] = experiment: Antibacterial activity against Staphylococcus aureus ATCC 29213 after 16 to 20 hrs by broth microdilution method; format: functional
Summary of the method: (§1)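 Broth microdilution per CLSI. Bacteria grown 4-6 h (about 10⁸ CFU/mL), then diluted to about 10⁶ CFU/mL. Medium: Mueller-Hinton broth, except Luria-Bertani broth for E. coli. Compounds in sterile water, twofold series 256-0.5 µg/mL, mixed 1:1 with inoculum, 37 °C for 16-20 h. MIC is the lowest concentration without visible growth. Duplicate wells; experiment repeated at least twice.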

Enterococcus faecalis = experiment: Antibacterial activity against Enterococcus faecalis ATCC 29212 after 16 to 20 hrs by broth microdilution method; format: functional; summary of the method: as §1
Escherichia coli [2] = experiment: Antibacterial activity against Escherichia coli ATCC 25922 after 16 to 20 hrs by broth microdilution method; format: functional; summary of the method: as §1
Salmonella enterica = experiment: Antibacterial activity against Salmonella enterica ATCC 13076 after 16 to 20 hrs by broth microdilution method; format: functional; summary of the method: as §1
[3] = Hemolytic activity in sheep RBC after 1 hr; format: ADME, cell-based, Ovis aries, Erythrocyte; conditions: sheep red blood cells (erythrocytes)
Summary of the method: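 Sheep red blood cells (150 µL suspension) mixed with 50 µL of compound dilutions (5120-10 µg/mL), 1 h at 37 °C, then centrifuged. Supernatant read at 540 nm. Percent hemolysis calculated relative to RBC-only control (0%) and 0.1% Triton X-100 (100%).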

Staphylococcus aureus [4] = experiment: Antibacterial activity against methicillin-resistant Staphylococcus aureus clinical isolate 1105183 cono7 after 16 to 20 hrs by broth microdilution method; format: functional
Summary of the method: (§2)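 CLSI broth microdilution in Mueller-Hinton broth. A 4-6 h culture was diluted to about 10⁶ CFU/mL and mixed 1:1 with compound dilutions prepared at 256 to 0.5 µg/mL from aqueous stocks. Plates were incubated at 37 °C for 16-20 h and read visually for MIC. Each concentration was run in duplicate, and the experiment was repeated at least twice. Vancomycin and meropenem were comparators.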

Staphylococcus aureus [5] = experiment: Antibacterial activity against methicillin-resistant Staphylococcus aureus clinical isolate 20130911034sau after 16 to 20 hrs by broth microdilution method; format: functional; summary of the method: as §2
Staphylococcus aureus [6] = experiment: Antibacterial activity against methicillin-resistant Staphylococcus aureus clinical isolate 0831010 after 16 to 20 hrs by broth microdilution method; format: functional; summary of the method: as §2
Staphylococcus aureus [7] = experiment: Antibacterial activity against methicillin-resistant Staphylococcus aureus clinical isolate 1104060 after 16 to 20 hrs by broth microdilution method; format: functional; summary of the method: as §2
Staphylococcus aureus [8] = experiment: Antibacterial activity against methicillin-resistant Staphylococcus aureus clinical isolate 20131012632sau after 16 to 20 hrs by broth microdilution method; format: functional; summary of the method: as §2
Staphylococcus aureus [9] = experiment: Antibacterial activity against methicillin-resistant Staphylococcus aureus clinical isolate 1207007 after 16 to 20 hrs by broth microdilution method; format: functional; summary of the method: as §2
Staphylococcus aureus [10] = experiment: Antibacterial activity against methicillin-resistant Staphylococcus aureus clinical isolate 1-may after 16 to 20 hrs by broth microdilution method; format: functional; summary of the method: as §2
Staphylococcus aureus [11] = experiment: Antibacterial activity against methicillin-resistant Staphylococcus aureus clinical isolate 0906202 after 16 to 20 hrs by broth microdilution method; format: functional; summary of the method: as §2
Staphylococcus aureus [12] = experiment: Antibacterial activity against methicillin-resistant Staphylococcus aureus clinical isolate 1208143 after 16 to 20 hrs by broth microdilution method; format: functional; summary of the method: as §2
Klebsiella pneumoniae [13] = experiment: Antibacterial activity against drug-resistant carbapenemase producing Klebsiella pneumoniae clinical isolate KP-14-8 after 16 to 20 hrs by broth microdilution method; format: functional; summary of the method: as §2
Klebsiella pneumoniae [14] = experiment: Antibacterial activity against drug-resistant carbapenemase producing Klebsiella pneumoniae clinical isolate KP-13-45 after 16 to 20 hrs by broth microdilution method; format: functional; summary of the method: as §2
Klebsiella pneumoniae [15] = experiment: Antibacterial activity against drug-resistant carbapenemase producing Klebsiella pneumoniae clinical isolate KP-14-3 after 16 to 20 hrs by broth microdilution method; format: functional; summary of the method: as §2
Klebsiella pneumoniae [16] = experiment: Antibacterial activity against drug-resistant carbapenemase producing Klebsiella pneumoniae clinical isolate KP-14-1 after 16 to 20 hrs by broth microdilution method; format: functional; summary of the method: as §2
Klebsiella pneumoniae [17] = experiment: Antibacterial activity against drug-resistant carbapenemase producing Klebsiella pneumoniae clinical isolate KP-14-4 after 16 to 20 hrs by broth microdilution method; format: functional; summary of the method: as §2
Klebsiella pneumoniae [18] = experiment: Antibacterial activity against drug-resistant carbapenemase producing Klebsiella pneumoniae clinical isolate KP-13-54 after 16 to 20 hrs by broth microdilution method; format: functional; summary of the method: as §2
Klebsiella pneumoniae [19] = experiment: Antibacterial activity against drug-resistant carbapenemase producing Klebsiella pneumoniae clinical isolate KP-14-2 after 16 to 20 hrs by broth microdilution method; format: functional; summary of the method: as §2
Klebsiella pneumoniae [20] = experiment: Antibacterial activity against drug-resistant carbapenemase producing Klebsiella pneumoniae clinical isolate EC-13-23 after 16 to 20 hrs by broth microdilution method; format: functional; summary of the method: as §2
Klebsiella pneumoniae [21] = experiment: Antibacterial activity against drug-resistant carbapenemase producing Klebsiella pneumoniae clinical isolate KP-14-5 after 16 to 20 hrs by broth microdilution method; format: functional; summary of the method: as §2
Klebsiella pneumoniae [22] = experiment: Antibacterial activity against drug-resistant carbapenemase producing Klebsiella pneumoniae clinical isolate KP-13-55 after 16 to 20 hrs by broth microdilution method; format: functional; summary of the method: as §2
Klebsiella pneumoniae [23] = experiment: Antibacterial activity against drug-resistant carbapenemase producing Klebsiella pneumoniae clinical isolate KP-14-45 after 16 to 20 hrs by broth microdilution method; format: functional; summary of the method: as §2
Klebsiella pneumoniae [24] = experiment: Antibacterial activity against drug-resistant carbapenemase producing Klebsiella pneumoniae clinical isolate KP-14-18 after 16 to 20 hrs by broth microdilution method; format: functional; summary of the method: as §2
Escherichia coli [25] = experiment: Antibacterial activity against drug-resistant NDM1 producing Escherichia coli clinical isolate EC-13-49 after 16 to 20 hrs by broth microdilution method; format: functional; summary of the method: as §2
Escherichia coli [26] = experiment: Antibacterial activity against drug-resistant NDM1 producing Escherichia coli clinical isolate Ecl-14-58 after 16 to 20 hrs by broth microdilution method; format: functional; summary of the method: as §2
Escherichia coli [27] = experiment: Antibacterial activity against drug-resistant NDM1 producing Escherichia coli clinical isolate KP-13-58 after 16 to 20 hrs by broth microdilution method; format: functional; summary of the method: as §2
Escherichia coli [28] = experiment: Antibacterial activity against drug-resistant NDM1 producing Escherichia coli clinical isolate Ecl-13-62 after 16 to 20 hrs by broth microdilution method; format: functional; summary of the method: as §2
Escherichia coli [29] = experiment: Antibacterial activity against drug-resistant NDM1 producing Escherichia coli clinical isolate EC-14-54 after 16 to 20 hrs by broth microdilution method; format: functional; summary of the method: as §2
Escherichia coli [30] = experiment: Antibacterial activity against drug-resistant NDM1 producing Escherichia coli clinical isolate Ecl-14-59 after 16 to 20 hrs by broth microdilution method; format: functional; summary of the method: as §2
Escherichia coli [31] = experiment: Antibacterial activity against drug-resistant NDM1 producing Escherichia coli clinical isolate EA-14-61 after 16 to 20 hrs by broth microdilution method; format: functional; summary of the method: as §2
Escherichia coli [32] = experiment: Antibacterial activity against drug-resistant NDM1 producing Escherichia coli clinical isolate Ecl-14-56 after 16 to 20 hrs by broth microdilution method; format: functional; summary of the method: as §2
Escherichia coli [33] = experiment: Antibacterial activity against drug-resistant NDM1 producing Escherichia coli clinical isolate 1460 after 16 to 20 hrs by broth microdilution method; format: functional; summary of the method: as §2
Escherichia coli [34] = experiment: Antibacterial activity against drug-resistant NDM1 producing Escherichia coli clinical isolate SM-15-84 after 16 to 20 hrs by broth microdilution method; format: functional; summary of the method: as §2
Escherichia coli [35] = experiment: Antibacterial activity against drug-resistant NDM1 producing Escherichia coli clinical isolate CF-15-61 after 16 to 20 hrs by broth microdilution method; format: functional; summary of the method: as §2
Escherichia coli [36] = experiment: Antibacterial activity against drug-resistant NDM1 producing Escherichia coli clinical isolate CF-13-61 after 16 to 20 hrs by broth microdilution method; format: functional; summary of the method: as §2
Staphylococcus aureus [37] = experiment: Induction of cytoplasmic membrane depolarization in Staphylococcus aureus ATCC 29213 at 10 to 20 ug/ml measured every 2 mins for 12 mins by DiSC35 dye-based fluorescence assay; format: functional, organism-based
Summary of the method: (§3)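 Mid-log cells (~10⁸ CFU/mL) were suspended in PBS (S. aureus) or HEPES/glucose/KCl with EDTA (E. coli). They were preloaded with DiSC3(5) for 30 min (S. aureus) or 40 min (E. coli), and baseline fluorescence was read for 8 min. Compound was added to 20 µg/mL final, and fluorescence (ex 622/em 670 nm) was read every 2 min for 12 min. Water served as control.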

Escherichia coli [38] = experiment: Induction of cytoplasmic membrane depolarization in Escherichia coli ATCC 25922 at 10 to 20 ug/ml measured every 2 mins for 12 mins by DiSC35 dye-based fluorescence assay; format: functional, organism-based; summary of the method: as §3
Staphylococcus aureus [39] = experiment: Induction of inner membrane permeabilization in Staphylococcus aureus ATCC 29213 at 10 to 20 ug/ml measured every 2 mins for 12 mins by propidium iodide staining-based fluorescence assay; format: functional, organism-based
Summary of the method: (§4)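 Mid-log cells (~10⁸ CFU/mL) were suspended in PBS (S. aureus) or HEPES/glucose/KCl (E. coli). They were preincubated with propidium iodide for 30 min (S. aureus) or 40 min (E. coli), and baseline fluorescence was read for 8 min. Compound was added to 20 µg/mL final, and fluorescence (ex 535/em 617 nm) was read every 2 min for 12 min.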

Escherichia coli [40] = experiment: Induction of inner membrane permeabilization in Escherichia coli ATCC 25922 at 10 to 20 ug/ml measured every 2 mins for 12 mins by propidium iodide staining-based fluorescence assay; format: functional, organism-based; summary of the method: as §4

## CCCCCCCC[N+](C)(C)CC(=O)Nc1ccc(C(=O)/C=C/c2ccc(F)cc2)cc1.[Cl-]
Staphylococcus aureus [1]
  MIC: 2 µg/mL
Enterococcus faecalis
  MIC: 2 µg/mL
Escherichia coli [2]
  MIC: 2 µg/mL
Salmonella enterica
  MIC: 4 µg/mL
[3]
  HC50 at 1 h: 83 µg/mL
Staphylococcus aureus [4]
  MIC: 1 µg/mL
Staphylococcus aureus [5]
  MIC: 0.5 µg/mL
Staphylococcus aureus [6]
  MIC: 0.5 µg/mL
Staphylococcus aureus [7]
  MIC: 8 µg/mL
Staphylococcus aureus [8]
  MIC: 2 µg/mL
Staphylococcus aureus [9]
  MIC: 0.5 µg/mL
Staphylococcus aureus [10]
  MIC: 1 µg/mL
Staphylococcus aureus [11]
  MIC: 4 µg/mL
Staphylococcus aureus [12]
  MIC: 2 µg/mL
Klebsiella pneumoniae [13]
  MIC: 4 µg/mL
Klebsiella pneumoniae [14]
  MIC: 4 µg/mL
Klebsiella pneumoniae [15]
  MIC: 8 µg/mL
Klebsiella pneumoniae [16]
  MIC: 4 µg/mL
Klebsiella pneumoniae [17]
  MIC: 4 µg/mL
Klebsiella pneumoniae [18]
  MIC: 4 µg/mL
Klebsiella pneumoniae [19]
  MIC: 16 µg/mL
Klebsiella pneumoniae [20]
  MIC: 2 µg/mL
Klebsiella pneumoniae [21]
  MIC: 4 µg/mL
Klebsiella pneumoniae [22]
  MIC: 8 µg/mL
Klebsiella pneumoniae [23]
  MIC: 8 µg/mL
Klebsiella pneumoniae [24]
  MIC: 8 µg/mL
Escherichia coli [25]
  MIC: 4 µg/mL
Escherichia coli [26]
  MIC: 4 µg/mL
Escherichia coli [27]
  MIC: 1 µg/mL
Escherichia coli [28]
  MIC: 4 µg/mL
Escherichia coli [29]
  MIC: 16 µg/mL
Escherichia coli [30]
  MIC: 4 µg/mL
Escherichia coli [31]
  MIC: 4 µg/mL
Escherichia coli [32]
  MIC: 16 µg/mL
Escherichia coli [33]
  MIC: 8 µg/mL
Escherichia coli [34]
  MIC: 16 µg/mL
Escherichia coli [35]
  MIC: 4 µg/mL
Escherichia coli [36]
  MIC: 16 µg/mL
Staphylococcus aureus [37]
  Activity: Active
Escherichia coli [38]
  Activity: Active
Staphylococcus aureus [39]
  Activity: Active
Escherichia coli [40]
  Activity: Active
